Data taken from ChEMBL document CHEMBL2407068, “Tropolones as lead-like natural products: the development of potent and selective histone deacetylase inhibitors” (ACS Med Chem Lett, 2013).

Columns and labels:
Histone deacetylase 5 = Histone deacetylase 5 (Homo sapiens, UniProt Q9UQL6); assay: Inhibition of human recombinant HDAC5 by Michaelis-Menten equation analysis
BXPC-3 = assay: Cytotoxicity against human BxPC3 cells after 72 hrs by MTS assay; type: functional; settings: BXPC-3, 72 h
Homo sapiens [1] = species on record: Homo sapiens; assay: Selectivity ratio of Ki for human recombinant HDAC4 to Ki for human recombinant HDAC2
Histone deacetylase 2 = Histone deacetylase 2 (Homo sapiens, UniProt Q92769); assay: Inhibition of human recombinant HDAC2 by Michaelis-Menten equation analysis
Sequence of Histone deacetylase 2 (Q92769 whole entry): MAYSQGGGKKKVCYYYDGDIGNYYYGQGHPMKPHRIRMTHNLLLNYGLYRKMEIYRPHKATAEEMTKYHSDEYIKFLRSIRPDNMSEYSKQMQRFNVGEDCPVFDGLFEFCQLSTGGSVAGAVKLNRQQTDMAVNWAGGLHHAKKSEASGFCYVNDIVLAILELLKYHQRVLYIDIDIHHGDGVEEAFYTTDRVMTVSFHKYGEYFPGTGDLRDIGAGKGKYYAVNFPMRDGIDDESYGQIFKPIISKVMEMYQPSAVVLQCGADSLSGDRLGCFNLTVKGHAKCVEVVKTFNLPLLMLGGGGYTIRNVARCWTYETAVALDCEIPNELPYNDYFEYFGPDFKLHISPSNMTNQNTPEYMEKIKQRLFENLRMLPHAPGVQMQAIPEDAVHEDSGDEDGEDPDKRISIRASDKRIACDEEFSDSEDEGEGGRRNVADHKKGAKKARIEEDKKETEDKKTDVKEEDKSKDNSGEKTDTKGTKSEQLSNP

Liver = assay: Half life in mouse liver microsomes assessed as gluconoride formation at 0.4 ug/mL by HPLC-MS analysis in presence of UDPGA; type: ADME, Microsome
Summary of the method: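 Mouse liver microsome incubation run for phase II conjugation, with UDPGA added. Half-life was determined, and the glucuronide conjugate was detected by mass spectrometry.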

Histone deacetylase 4 = Histone deacetylase 4 (Homo sapiens, UniProt P56524); assay: Inhibition of human recombinant HDAC4 by Michaelis-Menten equation analysis
Sequence of Histone deacetylase 4 (P56524 whole entry): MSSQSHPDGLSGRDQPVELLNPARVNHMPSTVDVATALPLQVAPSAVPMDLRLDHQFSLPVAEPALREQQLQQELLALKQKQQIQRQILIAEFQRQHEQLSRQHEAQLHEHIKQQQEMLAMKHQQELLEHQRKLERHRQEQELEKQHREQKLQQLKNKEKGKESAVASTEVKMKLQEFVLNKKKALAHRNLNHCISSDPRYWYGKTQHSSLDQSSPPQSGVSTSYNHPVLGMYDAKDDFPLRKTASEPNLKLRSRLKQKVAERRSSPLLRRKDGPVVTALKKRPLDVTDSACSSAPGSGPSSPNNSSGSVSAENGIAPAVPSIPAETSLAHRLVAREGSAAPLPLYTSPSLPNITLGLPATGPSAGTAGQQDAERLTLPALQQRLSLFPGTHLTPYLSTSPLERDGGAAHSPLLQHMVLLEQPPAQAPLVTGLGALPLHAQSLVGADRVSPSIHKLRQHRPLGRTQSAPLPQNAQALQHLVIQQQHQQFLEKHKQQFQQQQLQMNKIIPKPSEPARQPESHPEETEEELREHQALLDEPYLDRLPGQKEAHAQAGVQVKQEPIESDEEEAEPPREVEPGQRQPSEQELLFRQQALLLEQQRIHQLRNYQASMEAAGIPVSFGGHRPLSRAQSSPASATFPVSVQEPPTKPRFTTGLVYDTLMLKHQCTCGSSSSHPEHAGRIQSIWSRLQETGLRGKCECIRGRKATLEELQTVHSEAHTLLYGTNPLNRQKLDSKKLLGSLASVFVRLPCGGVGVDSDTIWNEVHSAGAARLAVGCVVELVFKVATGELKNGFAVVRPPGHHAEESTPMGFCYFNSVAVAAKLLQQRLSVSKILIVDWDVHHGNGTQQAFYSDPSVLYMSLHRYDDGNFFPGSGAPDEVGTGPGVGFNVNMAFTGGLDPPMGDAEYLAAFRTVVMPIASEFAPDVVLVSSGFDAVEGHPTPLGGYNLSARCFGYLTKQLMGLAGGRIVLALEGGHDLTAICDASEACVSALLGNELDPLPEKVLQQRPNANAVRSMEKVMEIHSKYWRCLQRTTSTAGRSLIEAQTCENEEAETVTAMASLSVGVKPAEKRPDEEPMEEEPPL

HCT-116 = assay: Cytotoxicity against human HCT116 cells after 72 hrs by MTS assay; type: functional; settings: HCT-116, 72 h
Homo sapiens [2] = species on record: Homo sapiens; assay: Selectivity ratio of Ki for human recombinant HDAC8 to Ki for human recombinant HDAC2
Homo sapiens [3] = species on record: Homo sapiens; assay: Selectivity ratio of Ki for human recombinant HDAC6 to Ki for human recombinant HDAC2
Homo sapiens [4] = species on record: Homo sapiens; assay: Selectivity ratio of Ki for human recombinant HDAC5 to Ki for human recombinant HDAC2
HuT78 = assay: Cytotoxicity against human HUT78 cells after 72 hrs by MTS assay; type: functional; settings: HuT78, 72 h
[5] = biological target: T1, Protein deacetylase HDAC6 (Homo sapiens, UniProt Q9UBN7); assay: Inhibition of human recombinant HDAC6 by Michaelis-Menten equation analysis
T1 sequence (Q9UBN7 whole entry): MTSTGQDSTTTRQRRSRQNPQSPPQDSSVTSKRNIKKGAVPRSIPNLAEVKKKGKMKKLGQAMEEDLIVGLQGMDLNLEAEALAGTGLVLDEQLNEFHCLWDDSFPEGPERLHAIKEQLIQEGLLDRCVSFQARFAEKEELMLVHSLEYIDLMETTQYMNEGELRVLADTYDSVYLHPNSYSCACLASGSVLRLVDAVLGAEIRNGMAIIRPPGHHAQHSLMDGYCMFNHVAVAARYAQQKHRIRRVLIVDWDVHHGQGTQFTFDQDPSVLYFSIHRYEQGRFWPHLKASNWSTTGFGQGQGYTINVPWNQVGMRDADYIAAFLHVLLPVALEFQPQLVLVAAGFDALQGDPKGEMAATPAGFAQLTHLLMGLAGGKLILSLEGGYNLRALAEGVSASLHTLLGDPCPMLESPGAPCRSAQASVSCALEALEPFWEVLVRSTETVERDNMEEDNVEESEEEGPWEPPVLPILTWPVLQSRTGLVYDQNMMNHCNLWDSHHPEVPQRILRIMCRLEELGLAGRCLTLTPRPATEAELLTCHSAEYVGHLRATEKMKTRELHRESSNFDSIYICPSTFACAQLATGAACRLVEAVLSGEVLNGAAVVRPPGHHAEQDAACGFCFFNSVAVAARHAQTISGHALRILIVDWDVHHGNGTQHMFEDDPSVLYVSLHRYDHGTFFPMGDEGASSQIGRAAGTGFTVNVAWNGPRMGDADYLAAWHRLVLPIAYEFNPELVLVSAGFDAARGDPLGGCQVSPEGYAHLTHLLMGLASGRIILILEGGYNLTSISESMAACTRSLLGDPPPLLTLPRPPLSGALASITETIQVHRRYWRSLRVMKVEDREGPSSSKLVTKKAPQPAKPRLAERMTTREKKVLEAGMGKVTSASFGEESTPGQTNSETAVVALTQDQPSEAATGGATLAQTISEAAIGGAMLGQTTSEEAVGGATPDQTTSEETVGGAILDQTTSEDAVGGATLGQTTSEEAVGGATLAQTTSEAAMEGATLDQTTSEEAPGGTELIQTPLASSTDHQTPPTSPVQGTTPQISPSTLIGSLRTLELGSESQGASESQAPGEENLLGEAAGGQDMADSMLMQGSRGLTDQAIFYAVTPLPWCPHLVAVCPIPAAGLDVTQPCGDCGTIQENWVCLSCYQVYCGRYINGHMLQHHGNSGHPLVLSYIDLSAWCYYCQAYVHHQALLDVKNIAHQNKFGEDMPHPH

Histone deacetylase 1 = Histone deacetylase 1 (Homo sapiens, UniProt Q13547); assay: Inhibition of human recombinant HDAC1 by Michaelis-Menten equation analysis
Sequence of Histone deacetylase 1 (Q13547 whole entry): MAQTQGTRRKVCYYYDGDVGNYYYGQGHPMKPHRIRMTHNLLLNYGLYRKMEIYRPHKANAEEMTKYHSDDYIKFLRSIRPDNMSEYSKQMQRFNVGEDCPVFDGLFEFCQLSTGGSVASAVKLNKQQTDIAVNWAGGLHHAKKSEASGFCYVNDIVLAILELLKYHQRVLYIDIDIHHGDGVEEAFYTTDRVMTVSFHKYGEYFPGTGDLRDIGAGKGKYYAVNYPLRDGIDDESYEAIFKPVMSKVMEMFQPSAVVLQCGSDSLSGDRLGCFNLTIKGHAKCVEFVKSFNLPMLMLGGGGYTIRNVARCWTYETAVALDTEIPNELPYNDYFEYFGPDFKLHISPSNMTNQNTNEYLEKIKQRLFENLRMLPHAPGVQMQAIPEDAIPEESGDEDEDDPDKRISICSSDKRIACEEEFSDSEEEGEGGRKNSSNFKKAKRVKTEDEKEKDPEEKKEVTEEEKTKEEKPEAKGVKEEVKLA

[6] = Cytotoxicity against HDF after 72 hrs by MTS assay; settings: human, HDF cells
Histone deacetylase 8 = biological target: T2, Histone deacetylase 8 (Homo sapiens, UniProt Q9BY41); assay: Inhibition of human recombinant HDAC8 by Michaelis-Menten equation analysis
T2 sequence (Q9BY41 whole entry): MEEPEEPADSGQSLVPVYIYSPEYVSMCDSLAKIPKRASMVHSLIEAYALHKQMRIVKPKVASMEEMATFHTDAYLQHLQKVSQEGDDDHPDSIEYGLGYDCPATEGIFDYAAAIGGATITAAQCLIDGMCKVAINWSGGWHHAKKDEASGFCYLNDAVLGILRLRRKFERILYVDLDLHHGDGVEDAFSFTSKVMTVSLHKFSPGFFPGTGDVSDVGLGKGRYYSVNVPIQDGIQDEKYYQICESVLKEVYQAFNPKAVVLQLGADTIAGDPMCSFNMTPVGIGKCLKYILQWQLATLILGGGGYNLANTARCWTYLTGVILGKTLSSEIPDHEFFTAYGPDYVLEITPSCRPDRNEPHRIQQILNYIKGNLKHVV

Homo sapiens [7] = species on record: Homo sapiens; assay: Selectivity ratio of Ki for human recombinant HDAC1 to Ki for human recombinant HDAC2
Jurkat = assay: Cytotoxicity against human Jurkat cells after 72 hrs by MTS assay; type: functional

Sequence of Histone deacetylase 5 (Q9UQL6 whole entry): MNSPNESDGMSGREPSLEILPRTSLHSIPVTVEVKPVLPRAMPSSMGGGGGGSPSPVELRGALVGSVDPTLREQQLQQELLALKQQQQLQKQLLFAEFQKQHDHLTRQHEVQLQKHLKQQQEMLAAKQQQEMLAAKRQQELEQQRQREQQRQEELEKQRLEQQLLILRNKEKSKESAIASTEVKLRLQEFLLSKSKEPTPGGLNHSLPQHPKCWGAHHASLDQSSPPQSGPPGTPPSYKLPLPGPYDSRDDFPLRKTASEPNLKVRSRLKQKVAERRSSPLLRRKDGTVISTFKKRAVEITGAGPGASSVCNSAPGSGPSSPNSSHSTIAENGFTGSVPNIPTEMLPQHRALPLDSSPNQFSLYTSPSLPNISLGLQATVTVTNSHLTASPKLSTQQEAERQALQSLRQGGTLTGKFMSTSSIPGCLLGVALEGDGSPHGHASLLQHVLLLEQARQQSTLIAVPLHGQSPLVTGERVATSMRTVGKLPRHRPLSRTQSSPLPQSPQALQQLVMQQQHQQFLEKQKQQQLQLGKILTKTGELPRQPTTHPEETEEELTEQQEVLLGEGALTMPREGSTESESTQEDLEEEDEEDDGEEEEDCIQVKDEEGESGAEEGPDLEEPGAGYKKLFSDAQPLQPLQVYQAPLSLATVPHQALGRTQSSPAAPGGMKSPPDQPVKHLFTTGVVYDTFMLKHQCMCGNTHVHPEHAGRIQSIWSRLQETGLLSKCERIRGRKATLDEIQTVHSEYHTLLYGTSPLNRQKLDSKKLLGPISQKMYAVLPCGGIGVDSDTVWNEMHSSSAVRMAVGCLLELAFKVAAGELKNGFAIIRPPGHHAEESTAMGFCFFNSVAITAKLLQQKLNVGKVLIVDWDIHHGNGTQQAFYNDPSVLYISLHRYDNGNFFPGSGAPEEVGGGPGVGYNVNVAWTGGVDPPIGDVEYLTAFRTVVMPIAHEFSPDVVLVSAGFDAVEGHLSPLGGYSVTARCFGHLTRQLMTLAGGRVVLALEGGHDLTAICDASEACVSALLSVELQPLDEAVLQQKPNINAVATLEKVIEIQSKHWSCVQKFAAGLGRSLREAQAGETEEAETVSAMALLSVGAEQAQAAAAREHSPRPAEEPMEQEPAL

| SMILES | Ki (Histone deacetylase 5) | GI50 (BXPC-3) | Ratio Ki (Homo sapiens [1]) | Ki (Histone deacetylase 2) | t1/2 (Liver) | Ki (Histone deacetylase 4) | GI50 (HCT-116) | Ratio Ki (Homo sapiens [2]) | Ratio Ki (Homo sapiens [3]) | Ratio Ki (Homo sapiens [4]) | GI50 (HuT78) | Ki [5] | Ki (Histone deacetylase 1) | GI50 at 72 h [6] | Ki (Histone deacetylase 8) | Ratio Ki (Homo sapiens [7]) | GI50 (Jurkat) |
| --- | --- | --- | --- | --- | --- | --- | --- | --- | --- | --- | --- | --- | --- | --- | --- | --- | --- |
| COc1ccc(OC)c(-c2ccccc(O)c2=O)c1 | > 2500 nM | 14100 nM | > 100 | 0.42 nM | > 1 h | > 20000 nM | 46600 nM | > 100 | > 100 | > 100 | 3050 nM | > 2500 nM | > 2500 nM | > 100000 nM | 811 nM | > 100 | 760 nM |
| CC(C)c1cccc(=O)c(O)c1 [HINOKITIOL] | > 2500 nM | 19000 nM | – | 15.4 nM | > 1 h | > 20000 nM | 6920 nM | – | – | – | 4990 nM | > 2500 nM | > 2500 nM | > 100000 nM | 178 nM | – | 1100 nM |
| O=c1c(O)ccccc1-c1ccc2ccccc2c1 | > 2500 nM | 17100 nM | > 100 | 0.25 nM | > 1 h | > 20000 nM | 32100 nM | > 100 | > 100 | > 100 | 4110 nM | > 2500 nM | > 2500 nM | 93100 nM | 186 nM | > 100 | 1150 nM |
| CCC(C)c1cccc(O)c(=O)c1 (configuration not stated) | > 2500 nM | 104000 nM | – | 0.22 nM | > 1 h | 6110 nM | 26900 nM | – | – | – | 3250 nM | > 2500 nM | > 2500 nM | > 100000 nM | 2.27 nM | – | 590 nM |
| O=c1cc(C2CCCC2)cccc1O | > 2500 nM | 180000 nM | > 100 | 0.04 nM | > 1 h | 990 nM | > 100000 nM | > 100 | > 100 | > 100 | 11400 nM | > 2500 nM | > 2500 nM | > 100000 nM | 123 nM | > 100 | 6300 nM |
| COc1cccc(C(C)C)cc1=O | > 2500 nM | > 100000 nM | – | > 2500 nM | > 1 h | 11600 nM | > 100000 nM | – | – | – | > 100000 nM | > 2500 nM | > 2500 nM | > 100000 nM | 7.87 nM | – | > 100000 nM |
| O=c1cc(-c2ccccc2)cccc1O | > 2500 nM | 18500 nM | – | 0.06 nM | > 1 h | 10900 nM | 53400 nM | – | – | – | 4140 nM | > 2500 nM | > 2500 nM | > 100000 nM | 1.47 nM | – | 670 nM |
| COc1ccc(OC)c(-c2cccc(O)c(=O)c2)c1 | > 2500 nM | 34800 nM | > 100 | 0.51 nM | > 1 h | 11200 nM | > 100000 nM | > 100 | > 100 | > 100 | 17100 nM | > 2500 nM | > 2500 nM | > 100000 nM | 266 nM | > 100 | 5890 nM |
| COc1ccc(-c2cccc(O)c(=O)c2)cc1 | > 2500 nM | 91600 nM | – | 0.12 nM | > 1 h | 8360 nM | 43700 nM | – | – | – | 8950 nM | > 2500 nM | > 2500 nM | > 100000 nM | 2.38 nM | – | 4620 nM |
| CC(C)(C)c1cccc(O)c(=O)c1 | > 2500 nM | 43000 nM | > 100 | 0.13 nM | > 1 h | 806 nM | 62600 nM | > 100 | > 100 | > 100 | 13100 nM | > 2500 nM | > 2500 nM | > 100000 nM | 12.8 nM | > 100 | 4450 nM |
| COc1ccc(-c2ccccc(O)c2=O)cc1 | > 2500 nM | 35900 nM | > 100 | 0.81 nM | > 1 h | > 20000 nM | 57000 nM | > 100 | > 100 | > 100 | 2870 nM | > 2500 nM | > 2500 nM | > 100000 nM | 83.8 nM | > 100 | 620 nM |
